Screening data: PubChem, Broad Institute
Compounds with a hit are over-represented: about 2.9% of the library has one in this group of screens.
Cneo AK release: Cryptococcus neoformans lysis via adenylate kinase release | C. neoformans lysis, adenylate kinase release luminescence, 4 h; normalised: neutral wells 0, clomiphene wells 100 | lysis activity, % at 15 µM | hit rate 0.2% among 360,000;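 active = mean lysis activity across replicates of at least 80%, whatever share of replicates individually reach that level; inactive = mean lysis activity below 80%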
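Test system: log-phase Cryptococcus neoformans yeast cells. Input: 5 × 10^6 yeast cells/mL. Medium: fresh YPD growth medium. Doses: single dose. Incubation: static 4 h at 37 °C with compound, 1 h detection. Measured by: luminescent adenylate kinase detection reagent. Read-out: signal increase indicating cell lysis. Benchmarks: Clomiphene.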
FGF22 binding: binders of recombinant human FGF22 by thermal shift. SYPRO orange fluorescence; percent of sucrose octasulfate shift, DMSO zero. activity (Tm shift, normalised), % at 9.99 µM. hit rate 1.5% among 340,000. AID 651658;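 active = mean Tm shift, scaled 0 neutral to 100 positive control, at about 1.3% or above, every replicate too, limit read from the data; inconclusive = no clear call, values can overlap the other calls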
Target sequence (Q9HCT0 whole entry, looked up): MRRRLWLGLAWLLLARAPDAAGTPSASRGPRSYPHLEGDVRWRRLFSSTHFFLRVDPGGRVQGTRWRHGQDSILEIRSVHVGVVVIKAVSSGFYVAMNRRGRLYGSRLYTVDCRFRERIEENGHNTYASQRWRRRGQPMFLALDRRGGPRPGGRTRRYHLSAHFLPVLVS
rRNA inh HTS: selective bacterial rRNA inhibition in E. coli; E. coli WT GFP vs humanized-ribosome RFP mutants, fluorescence, 24 h; active compounds read low; DMSO median 0, no signal -100; hit rate 1.6% among 350,000; GFP signal change (wild-type ribosome), % (concentration not given with the values);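 active = significant combined selectivity score with lowered wild-type GFP, culture density cut under 30%, mutant RFP and density less affected; inactive = any of these conditions unmet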
PglD DTNB: PglD (C. jejuni) enzyme inhibition | purified PglD enzyme, DTNB colorimetric CoA detection | inhibition, % at 12.5 µM | hit rate 0.098% among 360,000 | AID 602405; in the data active = inhibition above about 16%, passing the limit was not always enough; inconclusive = no clear call, values can overlap the other calls
PGC1a acetyl inh: PGC1a acetylation modulation, inhibitor mode | U2OS PGC1a acetylation, AlphaScreen anti-acetyl-lysine; with virally co-expressed GCN5 acetyltransferase | inhibition, % at 15.6 µM | hit rate 0.17% among 350,000 | AID 651687;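 active = every replicate shows inhibition of at least 40%; inconclusive = mean inhibition at least 40% but some replicate below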;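 note: 0% = neutral control wells and 100% = positive control wells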
Vif imaging: blocks HIV Vif function; inhibition, % at 7.49 µM; HEK293T cells, Vif self-association by quenched fluorescence, imaging, 24 h; hit rate 0.35% among 340,000; in the data active = inhibition above about 50%, passing the limit was not always enough; inconclusive = no clear call, values can overlap the other calls; inactive = below about 31%
* marks the source's active call; other numbers are inactive results; ? = inconclusive; . = not tested or not shown; ! = not active in a repeat.

SMILES	Cneo AK release	FGF22 binding	rRNA inh HTS	PglD DTNB	PGC1a acetyl inh	Vif imaging
O=C1CSC(=S)N1/N=C/c1cc(Br)c(O)c(Br)c1	1	.	.	-10	4	70*
O=[N+]([O-])c1cccnc1N1CCCCC1	0	.	.	-4	10	-4
O=C(O)C[C@H]1CC[C@@H](NC(=O)CCN2CCCCC2)[C@@H](CO)O1	.	.	2	.	2	.
O=C(CCC(=O)c1cccs1)OCC(=O)N1CCN(C(=O)c2ccco2)CC1	-1	.	.	1	.	34
C[C@H](CO)N1C[C@H](C)[C@H](CN(C)C(=O)c2ccccc2F)Oc2cc(-c3ccccc3)ccc2S1(=O)=O	.	.	-8	.	-11	.
COc1ccc(NC(=S)N2CCC(Cc3ccccc3)CC2)cc1OC	3	-1	2	12	-2	-4
Cc1cc(C)cc(Oc2coc3cc(O)ccc3c2=O)c1	-2	0	-15	1	-10	11
NC(=O)c1ccccc1NC(=O)CN1CCCCCC1	3	0	9	8	.	-3
CC(=O)CSc1nc(N)c(C#N)c(-c2cccs2)c1C#N	-2	.	.	-3	-17	-19
CC12CCC(CC1O)C2C(=O)O (stereo not drawn)	.	43*	11	.	.	4
Cc1ccc(S(=O)(=O)NCC(=O)OCc2nnc(-c3ccccc3)o2)cc1C	-3	.	.	4	-4	-19
Cc1nc(NC(=O)CCl)sc1C(=O)N(C)C	.	43*	15	.	.	8
C[C@@H]1CN([C@@H](C)CO)C(=O)c2cc(C#C[C@@H](C)O)cnc2O[C@@H]1CN(C)C(=O)Nc1ccc(F)cc1	0	0	6	-2	-8	.
Cc1cc2ccccc2nc1SCC(=O)NC1CCCC1	-3	43*	7	4	2	10
O=C(O)c1ccccc1CSc1nc2ccccc2n1Cc1ccccc1C(=O)O	.	44*	16	.	1	-5
CNC[C@@H]1Oc2ccc(NC(=O)Nc3cccc4ccccc34)cc2C(=O)N([C@H](C)CO)C[C@H]1C	53	0	6	3	0	.
CCOC(=O)c1ccc(CC(=O)c2oc3cc(O)ccc3c2C)o1	-1	0	-22*	0	7	.
O=C(c1cccc(F)c1)N1CC[C@H]2[C@H](CO)Nc3ccc(-c4ccccc4)cc3[C@H]21	.	.	-12	.	.	.
CC(=O)Nc1nc(C(=O)O)cs1	.	43*	26	.	-1	2
CCn1c(SCC(=O)N(C)C2CCS(=O)(=O)C2)nnc1-c1ccccc1 (stereo not drawn)	-3	43*	25	-3	.	-3
COc1ccccc1NC(=O)c1cccc(N2C(=O)C3C4C=CC(C4)C3C2=O)c1 (stereo not drawn)	1	44*	3	2	-10	-3
CC1=C(C(=O)OCc2ccc3c(c2)OCO3)C(c2ccccc2OCc2ccccc2)NC(=O)N1 (stereo not drawn)	.	.	.	.	2	-10
CN=c1scc(C)n1/N=C/c1ccc(O)c(O)c1O	-11	.	.	-2	17	9
CCOC(=O)COc1ccc(S(=O)(=O)Nc2ccc(C)cc2)cc1	.	.	.	.	-4	12
COCC(=O)N1CC2(CCN(Cc3cncnc3)CC2)c2c(n(C)c3cc(OC)ccc23)[C@@H]1CO	.	.	-4	.	.	.
SMILES	Cneo AK release	FGF22 binding	rRNA inh HTS	PglD DTNB	PGC1a acetyl inh	Vif imaging
CCOc1cnn(-c2cc(Oc3ccc(C)cc3)ncn2)c(=O)c1Cl	4	.	.	6	4	11
Cc1ccc(C)c(NC(=S)N/N=C2\CCc3ccccc32)c1	3	0	-24*	-3	1	-4
CCN1C(=O)C(CC(=O)Nc2ccc(OC)cc2)N(CCCN2CCN(c3ccc(OC)cc3)CC2)C1=S (stereo not drawn)	1	0	-20*	-3	-6	-2
O=C(NCCc1ccccc1)C1CCN(C(=O)Nc2ccccc2)CC1	.	0	6	0	-7	-10
CC(C)NC(=O)Nc1n[nH]c(Nc2ccc(Cl)cc2)n1	0	0	-18*	1	0	5
O=C1c2ccccc2OC2(C=Cc3ccccc3O2)N1Cc1ccccc1 (stereo not drawn)	-2	.	.	1	-12	1
COc1cc(C(=O)Nc2ccc3c(c2)Cc2ccccc2-3)cc(OC)c1OC	.	43*	.	.	12	?
C[C@@H]1CN([C@@H](C)CO)S(=O)(=O)c2ccc(C#Cc3ccncc3)cc2O[C@H]1CN(C)C(=O)Nc1ccc2c(c1)OCO2	2	0	-7	3	2	.
Cc1ccc(S(=O)(=O)Nc2ccc3c(c2)C(=O)N([C@H](C)CO)C[C@@H](C)[C@H](CN(C)CC2CC2)OCCCC[C@@H](C)O3)cc1	-2	.	2	0	0	.
C/C(=N/NC(=O)C(O)(c1ccccc1)c1ccccc1)c1ccc([N+](=O)[O-])o1	.	0	-35*	.	-16	.
CCCC#Cc1ccc([C@@H]2[C@@H](CO)N3CCCCN(Cc4cccnc4)C[C@H]23)cc1	4	-1	1	5	6	.
O=C(NCCN1CCN(c2ccccc2)CC1)c1ccc2c(c1)[nH]c(=S)n1c3ccccc3nc21	.	43*	-9	.	7	0
CCOc1ccc2nc(NC(=O)CS(=O)(=O)c3ccccc3)sc2c1	-3	.	.	0	-20	-7
Cc1cccc(C)c1NC(=O)C1(N2C(=O)CC2c2ccccc2)CCCCC1 (stereo not drawn)	.	44*	5	.	.	-4
Cc1ccccc1Oc1cc(-n2ncc(Cl)c(Cl)c2=O)ncn1	-4	0	0	9	69*	18
CC1=NC(=O)C(N=Nc2cccc(C(=O)O)c2)N1c1ccccc1 (stereo not drawn)	.	0	-31*	.	-6	-4
CCOC(=O)CCc1c(C)c2ccc(OC3CCCCC3=O)cc2oc1=O (stereo not drawn)	0	0	-21*	9	9	.
C[C@H](NC(=O)C[C@H]1C[C@@H]2c3cc(NC(=O)C4CCOCC4)ccc3O[C@@H]2[C@@H](CO)O1)c1ccccc1	-4	0	-3	-2	-3	.
